Results: ChEMBL document CHEMBL4000215, “A structure-guided optimization of pyrido[2,3-d]pyrimidin-7-ones as selective inhibitors of EGFRL858R/T790M mutant with improved pharmacokinetic properties” (Eur J Med Chem, 2017)

What was measured:
[1] = Oral bioavailability in Sprague-Dawley rat at 25 mg/kg administered via gavage by LC-MS/MS analysis; format: ADME, organism-based; conditions: in vivo
In short: (§1)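 Male Sprague-Dawley rats (180-300 g, n = 3 per route) were given a single dose, either 5 mg/kg iv or 25 mg/kg by oral gavage. Vehicle was 5% DMSO, 40% PEG400 and saline. Orbital sinus blood (0.2 mL) was taken into heparinized tubes at 0 min to 24 h. Plasma was stored at -80 °C and assayed by LC-MS/MS, and PK parameters were then calculated.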

Rattus norvegicus [2] = assay: (§2) Apparent clearance in Sprague-Dawley rat at 5 mg/kg, iv by LC-MS/MS analysis; format: ADME, organism-based; conditions: in vivo; in short: as §1
Rattus norvegicus [3] = assay: (§3) AUC (0 to infinity) in Sprague-Dawley rat at 5 mg/kg, iv by LC-MS/MS analysis; format: ADME, organism-based; set-up: dose 5 mg/kg, time infinity, route intravenous; conditions: in vivo; in short: as §1
[4] = Cmax in Sprague-Dawley rat at 5 mg/kg, iv by LC-MS/MS analysis; format: ADME, organism-based; set-up: dose 5 mg/kg, route intravenous; conditions: in vivo; in short: as §1
[5] = Cmax in Sprague-Dawley rat at 25 mg/kg administered via oral gavage by LC-MS/MS analysis; format: ADME, organism-based; set-up: dose 25 mg/kg, route oral; conditions: in vivo; in short: as §1
[6] = AUC (0 to infinity) in Sprague-Dawley rat at 25 mg/kg administered via oral gavage by LC-MS/MS analysis; format: ADME, organism-based; set-up: dose 25 mg/kg, route oral, time infinity; conditions: in vivo; in short: as §1
[7] = Tmax in Sprague-Dawley rat at 25 mg/kg administered via oral gavage by LC-MS/MS analysis; format: ADME, organism-based; conditions: in vivo; in short: as §1
[8] = target: T1, Epidermal growth factor receptor (Homo sapiens, UniProt P00533); assay: Inhibition of N-terminal 6His/TEV protease cleavage site-tagged wild type human EGFR using poly (Glu,Tyr) 4:1 as substrate after 1 hr by ELISA
NCI-H1975 = assay: Antiproliferative activity against human NCI-H1975 cells harboring EGFR L858R/T790M double mutant after 72 hrs by SRB assay; format: functional, cell-based; conditions: NCI-H1975, 72 h
In short: (§4)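 Cells were cultured in RPMI 1640 with 10% FBS and 1% penicillin-streptomycin at 37 °C in 5% CO2, and their EGFR gene was sequenced before use. They were exposed to a range of compound concentrations for 72 h, and growth was read by sulforhodamine B staining. IC50 came from non-linear regression with a sigmoidal dose-response model.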

A-431 = assay: Antiproliferative activity against human A431 cells harboring wild type EGFR after 72 hrs by SRB assay; format: cell-based; conditions: A-431, 72 h; in short: as §4
[9] = target: Epidermal growth factor receptor (Homo sapiens, UniProt P00533, L858R/T790M); assay: Inhibition of N-terminal 6His/TEV protease cleavage site-tagged human EGFR L858R/T790M double mutant (696 to 1022 residues) using poly (Glu,Tyr) 4:1 as substrate after 1 hr by ELISA
[10] = target: T1, Epidermal growth factor receptor; assay: Inhibition of EGF-stimulated wild type EGFR in human A431 cells assessed as decrease in ERK phosphorylation at 3 to 300 nM preincubated for 4 hrs followed by EGF stimulation measured after 10 mins by Western blot analysis; conditions: a431, 10 min, 0.3 µM
[11] = target: T1, Epidermal growth factor receptor; assay: Inhibition of EGF-stimulated wild type EGFR phosphorylation in human A431 cells at 3 to 300 nM preincubated for 4 hrs followed by EGF stimulation measured after 10 mins by Western blot analysis; conditions: a431, 10 min, 0.3 µM
[12] = as §2; format: ADME, organism-based; conditions: Sprague-Dawley, in vivo, read-out: CL(app) (converted); in short: as §1
[13] = as §3; format: ADME, organism-based; set-up: dose 5 mg/kg, time infinity, route intravenous; conditions: Sprague-Dawley, in vivo; in short: as §1

T1 sequence (P00533 whole entry): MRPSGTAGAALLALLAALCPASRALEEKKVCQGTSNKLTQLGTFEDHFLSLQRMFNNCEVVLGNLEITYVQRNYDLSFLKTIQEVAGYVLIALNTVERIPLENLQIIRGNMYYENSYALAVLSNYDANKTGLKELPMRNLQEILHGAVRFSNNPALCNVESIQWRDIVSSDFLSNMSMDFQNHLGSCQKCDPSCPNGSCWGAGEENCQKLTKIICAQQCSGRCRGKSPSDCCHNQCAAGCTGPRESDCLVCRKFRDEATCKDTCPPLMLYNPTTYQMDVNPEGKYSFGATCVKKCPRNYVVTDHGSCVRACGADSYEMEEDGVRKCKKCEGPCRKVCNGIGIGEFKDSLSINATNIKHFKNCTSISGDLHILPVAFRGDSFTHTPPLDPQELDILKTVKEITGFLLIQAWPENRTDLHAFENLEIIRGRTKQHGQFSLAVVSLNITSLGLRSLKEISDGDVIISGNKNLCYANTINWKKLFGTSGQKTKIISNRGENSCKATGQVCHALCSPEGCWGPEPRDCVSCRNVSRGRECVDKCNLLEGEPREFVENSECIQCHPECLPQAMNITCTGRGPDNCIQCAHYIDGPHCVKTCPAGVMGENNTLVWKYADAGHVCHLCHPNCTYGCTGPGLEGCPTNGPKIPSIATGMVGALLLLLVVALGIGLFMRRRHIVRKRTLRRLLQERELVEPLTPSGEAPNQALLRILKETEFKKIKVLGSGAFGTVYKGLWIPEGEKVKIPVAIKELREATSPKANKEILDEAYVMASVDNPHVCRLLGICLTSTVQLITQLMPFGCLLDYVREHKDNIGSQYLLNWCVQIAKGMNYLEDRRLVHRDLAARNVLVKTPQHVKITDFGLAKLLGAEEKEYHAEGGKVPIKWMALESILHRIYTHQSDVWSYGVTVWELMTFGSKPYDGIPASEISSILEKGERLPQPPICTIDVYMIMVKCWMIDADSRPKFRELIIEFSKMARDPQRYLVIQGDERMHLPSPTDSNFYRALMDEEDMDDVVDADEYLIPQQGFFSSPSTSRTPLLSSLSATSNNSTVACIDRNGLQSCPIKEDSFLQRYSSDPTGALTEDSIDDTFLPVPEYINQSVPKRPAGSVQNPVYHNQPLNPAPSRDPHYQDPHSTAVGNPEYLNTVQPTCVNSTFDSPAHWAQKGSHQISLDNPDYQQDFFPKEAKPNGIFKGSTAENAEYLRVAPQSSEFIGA
Epidermal growth factor receptor (Homo sapiens, UniProt P00533, L858R/T790M), sequence (P00533 25-1210 T790M/L858R limits assumed): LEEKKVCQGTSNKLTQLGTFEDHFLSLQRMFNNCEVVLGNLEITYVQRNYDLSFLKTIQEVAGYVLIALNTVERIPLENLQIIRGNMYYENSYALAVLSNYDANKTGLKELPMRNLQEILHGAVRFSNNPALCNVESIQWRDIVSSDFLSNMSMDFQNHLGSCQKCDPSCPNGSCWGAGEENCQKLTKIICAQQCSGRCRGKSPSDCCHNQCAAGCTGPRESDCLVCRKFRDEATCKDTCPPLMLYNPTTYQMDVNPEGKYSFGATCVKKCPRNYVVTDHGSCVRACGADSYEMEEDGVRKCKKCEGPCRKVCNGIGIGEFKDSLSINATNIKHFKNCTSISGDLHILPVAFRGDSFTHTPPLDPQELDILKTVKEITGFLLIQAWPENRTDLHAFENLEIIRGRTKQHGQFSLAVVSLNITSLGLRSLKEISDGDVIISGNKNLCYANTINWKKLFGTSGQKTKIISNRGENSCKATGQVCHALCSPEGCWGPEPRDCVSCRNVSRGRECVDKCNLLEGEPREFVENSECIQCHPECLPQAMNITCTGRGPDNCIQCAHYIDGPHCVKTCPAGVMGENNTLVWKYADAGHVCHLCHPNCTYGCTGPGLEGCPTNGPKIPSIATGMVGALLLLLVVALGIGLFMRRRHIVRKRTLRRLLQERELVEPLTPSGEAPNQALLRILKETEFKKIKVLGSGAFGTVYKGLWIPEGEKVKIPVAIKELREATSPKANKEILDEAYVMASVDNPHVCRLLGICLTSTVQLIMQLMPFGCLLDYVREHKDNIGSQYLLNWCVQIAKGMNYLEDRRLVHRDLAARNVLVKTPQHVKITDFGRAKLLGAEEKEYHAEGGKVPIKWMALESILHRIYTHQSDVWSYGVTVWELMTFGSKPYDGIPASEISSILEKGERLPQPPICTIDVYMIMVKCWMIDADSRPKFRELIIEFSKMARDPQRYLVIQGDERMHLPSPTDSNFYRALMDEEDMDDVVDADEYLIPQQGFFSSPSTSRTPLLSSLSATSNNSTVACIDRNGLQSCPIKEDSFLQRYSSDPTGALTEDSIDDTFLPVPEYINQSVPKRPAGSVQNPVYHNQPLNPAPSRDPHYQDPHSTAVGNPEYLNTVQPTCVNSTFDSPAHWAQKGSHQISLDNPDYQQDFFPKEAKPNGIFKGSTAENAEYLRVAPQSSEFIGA

| SMILES | IC50 [8] | IC50 (NCI-H1975) | IC50 (A-431) | IC50 [9] | other results |
| --- | --- | --- | --- | --- | --- |
| C=CC(=O)Nc1cc(-n2c(=O)cc(C)c3cnc(Nc4ccc(N5CCN(C)C(C)C5)cc4OC)nc32)cc(C(F)(F)F)c1.CS(=O)(=O)O (centres undefined) |  |  |  |  | bioavailability [1]: 5.58%; CL(app) (Rattus norvegicus [2]): 37.5 mL/min/kg; AUC (Rattus norvegicus [3]): 398.48 ng·h/mL; Cmax [4]: 259 ng/mL; Cmax [5]: 21.4 ng/mL; AUC(0-inf) [6]: 111 ng·h/mL; Tmax [7]: 1.67 h |
| C=CC(=O)Nc1cc(-n2c(=O)cc(C)c3cnc(Nc4ccc(N5CCN(C)CC5)cc4OC)nc32)cc(C(C)(C)C)c1 | > 1000 nM | 197 nM | 660 nM | 17.7 nM |  |
| C=CC(=O)Nc1cc(Br)cc(-n2c(=O)cc(C)c3cnc(Nc4ccc(N5CCN(C)CC5)cc4OC)nc32)c1 | 57 nM | 4 nM | 1150 nM | 1.8 nM |  |
| C=CC(=O)Nc1cccc(-n2c(=O)cc(C)c3cnc(Nc4cnn(CCN(C)C)c4)nc32)c1 | 445 nM | 289 nM | 4000 nM | 4.2 nM |  |
| C=CC(=O)Nc1cc(-n2c(=O)cc(C)c3cnc(Nc4ccc(N5CCN(C)CC5)cc4OC)nc32)cc(C(F)(F)F)c1 | 182 nM | 40 nM | 1390 nM | 2 nM | inhibition (INH) [10]: Not Active; inhibition (INH) [11]: Not Active |
| C=CC(=O)Nc1cc(-n2c(=O)cc(C)c3cnc(Nc4ccc(N5CC(C)N(C)C(C)C5)cc4OC)nc32)cc(C(F)(F)F)c1.CS(=O)(=O)O (centres undefined) |  |  |  |  | bioavailability [1]: 4.38%; clearance [12]: 205 mL/min/kg; AUC(0-inf) [13]: 410 ng·h/mL; Cmax [4]: 592 ng/mL; Cmax [5]: 17.4 ng/mL; AUC(0-inf) [6]: 89.7 ng·h/mL; Tmax [7]: 6 h |
| C=CC(=O)Nc1cc(Cl)cc(-n2c(=O)cc(C)c3cnc(Nc4ccc(N5CCN(C)CC5)cc4OC)nc32)c1 | 33.1 nM | 7 nM | 1430 nM | 0.6 nM |  |
| C=CC(=O)Nc1cccc(-n2c(=O)cc(C)c3cnc(Nc4ccc(N5CCN(C)CC5)cc4OC)nc32)c1.CS(=O)(=O)O |  |  |  |  | bioavailability [1]: 10.8%; clearance [12]: 190 mL/min/kg; AUC(0-inf) [13]: 450 ng·h/mL; Cmax [4]: 1370 ng/mL; Cmax [5]: 83.1 ng/mL; AUC(0-inf) [6]: 243 ng·h/mL; Tmax [7]: 1.56 h |
| C=CC(=O)N1CC[C@@H](n2c(=O)cc(C)c3cnc(Nc4ccc(N5CCN(C)CC5)cc4OC)nc32)C1 |  | 5200 nM | > 10000 nM |  |  |
| C=CC(=O)Nc1cccc(-n2c(=O)cc(C)c3cnc(Nc4ccc(N5CC(C)N(C)C(C)C5)cc4OC)nc32)c1 (centres undefined) |  | 4 nM | 1670 nM |  |  |
| C=CC(=O)Nc1cccc(-n2c(=O)cc(C)c3cnc(Nc4ccc(N5CCN(C)CC5)nc4)nc32)c1 | 46.8 nM | 64 nM | 2380 nM | 1.4 nM |  |
| C=CC(=O)N1CC[C@H](n2c(=O)cc(C)c3cnc(Nc4ccc(N5CCN(C)CC5)cc4OC)nc32)C1 |  | 762 nM | > 10000 nM |  |  |
| C=CC(=O)Nc1cccc(-n2c(=O)cc(C)c3cnc(Nc4ccc(N5CCN(C)C(C)C5)cc4OC)nc32)c1.CS(=O)(=O)O (centres undefined) |  |  |  |  | bioavailability [1]: 24.3%; clearance [12]: 197 mL/min/kg; AUC(0-inf) [13]: 433 ng·h/mL; Cmax [4]: 1330 ng/mL; Cmax [5]: 155 ng/mL; AUC(0-inf) [6]: 526 ng·h/mL; Tmax [7]: 1.67 h |
| C=CC(=O)Nc1cc(-n2c(=O)cc(C)c3cnc(Nc4ccc(N5CCN(C)CC5)cc4OC)nc32)ccc1C | 36.9 nM | 81 nM | 3620 nM | 2.3 nM |  |
| C=CC(=O)Nc1cccc(-n2c(=O)cc(C)c3cnc(Nc4ccc(N5CC(C)N(C)C(C)C5)cc4OC)nc32)c1.CS(=O)(=O)O (centres undefined) |  |  |  |  | bioavailability [1]: 13.3%; clearance [12]: 135 mL/min/kg; AUC(0-inf) [13]: 622 ng·h/mL; Cmax [4]: 772 ng/mL; Cmax [5]: 64.4 ng/mL; AUC(0-inf) [6]: 613 ng·h/mL; Tmax [7]: 4 h |
| C=CC(=O)Nc1cc(-n2c(=O)cc(C)c3cnc(Nc4ccc(N5CCN(C)C(C)C5)cc4OC)nc32)cc(C(F)(F)F)c1 (centres undefined) | 66 nM | 12 nM | 1710 nM | 1.6 nM |  |
| C=CC(=O)Nc1cc(C(C)C)cc(-n2c(=O)cc(C)c3cnc(Nc4ccc(N5CCN(C)CC5)cc4OC)nc32)c1 | 24 nM | 120 nM | 1440 nM | 2.4 nM |  |
| C=CC(=O)Nc1cccc(-n2c(=O)cc(C)c3cnc(Nc4ccc(N5CCN(C)C(C)C5)cc4OC)nc32)c1 (centres undefined) | 169 nM | 18 nM | 706 nM | 1.2 nM |  |
| C=CC(=O)Nc1cccc(-n2c(=O)cc(C)c3cnc(Nc4cnn(C5CCN(C)CC5)c4)nc32)c1 | 166 nM | 14 nM | 3520 nM | 1.8 nM |  |
| C=CC(=O)Nc1cc(CC)cc(-n2c(=O)cc(C)c3cnc(Nc4ccc(N5CCN(C)CC5)cc4OC)nc32)c1 | 472 nM | 142 nM | 1050 nM | 3.4 nM |  |
| C=CC(=O)Nc1cc(-n2c(=O)cc(C)c3cnc(Nc4ccc(N5CC(C)N(C)C(C)C5)cc4OC)nc32)cc(C(F)(F)F)c1 (centres undefined) | 97 nM | 30 nM | 1130 nM | 3.3 nM |  |
| C=CC(=O)Nc1cc(C)cc(-n2c(=O)cc(C)c3cnc(Nc4ccc(N5CCN(C)CC5)cc4OC)nc32)c1 | 208 nM | 6 nM | 3250 nM | 1.8 nM |  |
| C=CC(=O)Nc1cc(-n2c(=O)cc(C)c3cnc(Nc4ccc(N5CCN(C)CC5)cc4OC)nc32)cc(C(F)(F)F)c1.CS(=O)(=O)O |  |  |  |  | bioavailability [1]: 16.1%; clearance [12]: 102 mL/min/kg; AUC(0-inf) [13]: 831 ng·h/mL; Cmax [4]: 2460 ng/mL; Cmax [5]: 161 ng/mL; AUC(0-inf) [6]: 671 ng·h/mL; Tmax [7]: 2 h |
| C=CC(=O)N1CCC(n2c(=O)cc(C)c3cnc(Nc4ccc(N5CCN(C)CC5)cc4OC)nc32)CC1 | > 1000 nM | 2240 nM | > 10000 nM | > 1000 nM |  |
| C=CC(=O)Nc1cccc(Nc2nc(Nc3ccc(N4CCN(C(C)=O)CC4)cc3OC)ncc2C(F)(F)F)c1 [ROCILETINIB] |  | 42 nM | 1540 nM |  |  |
| C=CC(=O)Nc1cccc(-n2c(=O)cc(C)c3cnc(Nc4nc5c(s4)CN(C)CC5)nc32)c1 | 550 nM | 8 nM | 2700 nM | 2.5 nM |  |
| C=CC(=O)Nc1cccc(-n2c(=O)cc(C)c3cnc(Nc4ccc(N5CCN(C)CC5)cc4OC)nc32)c1 | 330 nM | 2 nM | 1400 nM |  |  |
| C=CC(=O)N1CCC(Cn2c(=O)cc(C)c3cnc(Nc4ccc(N5CCN(C)CC5)cc4OC)nc32)C1 (racemic) | > 1000 nM | 305 nM | > 10000 nM | 63.8 nM |  |
| C=CC(=O)Nc1cc(F)cc(-n2c(=O)cc(C)c3cnc(Nc4ccc(N5CCN(C)CC5)cc4OC)nc32)c1 | 26 nM | 0.1 nM | 817 nM | 0.8 nM |  |
